M1 agonist – M1 muscarinic receptor agonists, primary screen, CHO-M1 cells, Fluo-4 calcium, agonist mode; 64,000 compounds, 3% hits; B-score at 10 µM; Muscarinic acetylcholine receptor M1; Fluo-4 calcium fluorescence; active compounds read high;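 active = fluorescence rise, raw or as B-score row- and column-corrected plate score, outside the 99.7% band of its plate's samples, either direction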
Ecoli tolC – growth inhibitors of E. coli tolC mutant, primary screen, strain BW25113 ΔtolC::kan, 384-well; OD615; growth inhibition, % at 10 µM (by protocol); 65,000 compounds, 2.2% hits; AID 573, 2007;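 active = growth inhibition at or above a cutoff equal to the mean over every tested compound plus 3 SD, cut at about 60% in these data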;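 note: growth measured after 20 h incubation at 37 °C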
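signal = optical density read at 615 nm | test system = E. coli ΔtolC::kan strain BW25113 | timing = 20 h compound exposure of bacteria at 37 °C | buffer or medium = LB medium plus 50 µg/mL kanamycin | compound dosing = 10 µM final, single dose | evaluation = % inhibition of E. coli growth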
BAP1 block – inhibitors of BAP1 deubiquitinase, primary screen, biochemical, Ub-AMC fluorescence, kinetic; calls only at 20 µM; AID 436, 2006; recombinant BAP1, Ub-AMC hydrolysis fluorescence kinetic; active compounds read low; 72,000 compounds, 0.48% hits; Ubiquitin carboxyl-terminal hydrolase BAP1 (Homo sapiens), Q92560;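 active = activity remaining at or below 50% of control, provided the compound also passes the data quality filters; inactive = the rest, including low values that fail the filters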;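 note: 100% = DMSO wells rate and 0% = substrate alone blank rate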
Hsp90 inh – tumor Hsp90 inhibitors, primary screen, cell lysate, fluorescence polarization, NCI-N417 lysate | inhibition, % at 30 µM | 64,000 compounds, 0.35% hits | Cy3B-geldanamycin FP displacement | AID 429, 2006 | Heat shock protein HSP 90-alpha (Homo sapiens), P07900;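 active = inhibition above 50%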;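 note: 0% = tracer plus lysate wells and 100% = tracer alone without lysate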
M1 antag – antagonists of rat M1 muscarinic receptor; Muscarinic acetylcholine receptor M1 (Rattus norvegicus), P08482; CHO-M1 cells, Fluo-4 calcium, ACh EC80 antagonist mode; active compounds read low; B-score at 10 µM; 64,000 compounds, 3.4% hits; AID 628, 2007;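 active = calcium fluorescence response, raw or row-and-column corrected B-score, differing from the plate sample mean either way at a set confidence level, mostly lower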
E coli WT exp – growth inhibitors of wild-type E. coli, primary screen, strain BW25113, expanded library, OD600; growth inhibition, % at 100 µM; OD600 absorbance; 98,000 compounds, 0.15% hits;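 active = growth inhibition above about 50% at one test dose, limit read from the data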;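 note: growth measured after 20 h incubation at 37 °C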
BAP1 inh conf – BAP1 deubiquitinase inhibitors, hit retest, confirmation, orthogonal assay, biochemical, Ub-ethyl ester substrate, HPLC readout | 310 compounds, 8% hits | shares compounds with BAP1 block | % of control activity, % at 20 µM | purified BAP1, Ub-ethyl ester hydrolysis; active compounds read low | AID 753, 2007;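 active = percent of control activity at or below 60%; inconclusive = HPLC trace unusable from injection failure or solvent front hiding peaks; inactive = the rest, plus ubiquitin peak ratio over a set limit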
M1 agonist conf – rat M1 muscarinic receptor agonists, confirmation, CHO-M1 cells, Fluo-4 calcium, duplicate retest. AID 1488, 2009. shares compounds with M1 agonist. Fluo-4 calcium fluorescence, agonist mode; actives lie on both sides. fluorescence change (max-min) at 10 µM. 1,700 compounds, 19% hits;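 active = fluorescence change differs from the solvent-only DMSO control mean at a set confidence level in both duplicate runs; inconclusive = differs from solvent-only control mean in just one of two runs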;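 note: an EC20 dose of acetylcholine follows compound addition during the same imaging run; raw fluorescence intensity difference in instrument units with no normalization to controls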
M4 agonist ctr – agonist activity at rat M4 receptor, confirmation, counter-screen for M1 allosteric modulator project, cell-based, agonist mode; shares compounds with M1 agonist; CHO M4/Gqi5 cells, Fluo-4 calcium fluorescence; actives lie on both sides; fluorescence change (max-min) at 10 µM; 1,700 compounds, 9% hits;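 active = fluorescence change differing from the plate's solvent-only control wells at 99.7% confidence in both duplicates, whether higher or lower; inconclusive = differs from solvent controls in only one of two duplicates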
Target sequence (P08485 whole entry, looked up): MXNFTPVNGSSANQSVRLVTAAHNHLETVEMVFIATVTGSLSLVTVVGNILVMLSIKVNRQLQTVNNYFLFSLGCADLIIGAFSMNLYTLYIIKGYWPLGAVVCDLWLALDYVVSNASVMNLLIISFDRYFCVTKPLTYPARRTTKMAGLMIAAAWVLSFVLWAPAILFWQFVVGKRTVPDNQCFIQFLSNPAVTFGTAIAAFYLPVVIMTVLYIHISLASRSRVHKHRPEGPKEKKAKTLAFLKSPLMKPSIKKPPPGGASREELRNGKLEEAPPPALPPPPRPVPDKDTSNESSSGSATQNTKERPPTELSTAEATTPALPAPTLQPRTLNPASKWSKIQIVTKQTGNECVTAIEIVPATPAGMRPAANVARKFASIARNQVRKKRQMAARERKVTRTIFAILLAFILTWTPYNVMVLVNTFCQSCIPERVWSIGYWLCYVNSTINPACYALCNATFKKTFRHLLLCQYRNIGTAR
* = called active by the depositor; i = inactive; ? = inconclusive; · = no result given; + = active, no number. Compounds with a hit are over-represented: about 5.1% of the library has one in this group of screens.

SMILES	M1 agonist	Ecoli tolC	BAP1 block	Hsp90 inh	M1 antag	E coli WT exp	M1 agonist conf	M4 agonist ctr	others
CCCCn1c(NC(=O)c2ccco2)c(C(=O)OCC)c2nc3ccccc3nc21	6.6*	38	·	72*	-0.37	-6	24	?
CCC(=NCCOc1ccc(Cl)cc1)c1c(O)n(C)c(=O)n(C)c1=O	11*	22	i	-1	-1	-2	-9.8	?
COc1ccc(CC2C(=O)N(C)C(=O)N(C)C2=O)c(OC)c1	6.5*	2	i	-8	-3.6*	4	-3.9	-24
CCN1CCN(CC(=O)c2c(C)n(Cc3ccccc3)c3ccc(OC)cc23)CC1	·	·	·	·	·	8	·	·
CCn1nc(-c2cccs2)nc2c(=O)n(C)c(=O)nc1-2	0.32	97*	+	98*	0.17	26	·	·	BAP1 inh conf=94
N[C@@H](CCl)C(=O)O	·	·	i	2	·	·	·	·
CCN1/C(=C\C=C\C2=[N+](CC)c3ccccc3C2(C)C)C(C)(C)c2ccccc21	·	·	·	·	·	55*	·	·
CNc1ccc(Br)cc1C(=O)c1ccc(Cl)cc1	·	·	i	·	·	·	·	·
Nc1c(C(=O)OC2CCCCC2)c2nc3ccccc3nc2n1CC1CCCO1 (stereo not given)	4.1*	26	i	-18	0.2	3	-8.5	-46
CC(C)CCn1c(=O)c(C(=O)Nc2ccccc2S(N)(=O)=O)c(O)c2ccccc21	·	·	·	·	·	-14	·	·
COc1ccc2[nH]c(C[N+](C)(C)C)cc2c1	·	·	·	-2	·	·	·	·
COc1ccc2c(c1)c(C(=O)CN1CCN(C)CC1)c(C)n2Cc1ccccc1	2.6*	20	i	-2	-0.47	10	?	-71
CCSc1nc2ccccc2c(=O)n1-c1cccc(C)c1	·	·	i	·	·	·	·	·
Cn1c2ccccc2c2c(C(=O)N3CCC4(CC3)OCCO4)cn(C3CCCCC3)c(=O)c21	4.3*	-3	·	0	-0.67	3	-14	-54
O=C1CCCC2C3CCCN4CCCC(CN12)C34 (stereo not given)	-2.5*	-14	i	-12	-0.23	6	-11	-45
O=C1NC(=O)C2(Cc3c(nc4ccccn4c3=O)N3CCCCCC32)C(=O)N1Cc1ccccc1 (stereo not given)	12*	28	·	-9	0.26	11	-11	-22
CN1C(=O)N(C)C(=O)C2(Cc3c(nc4ccccn4c3=O)N3CCC(Cc4ccccc4)CC32)C1=O (stereo not given)	-0.8	20	i	-1	1.4	·	·	·
CCC(=NCCN1CCCCC1)c1c(O)n(C)c(=O)n(C)c1=O	-0.35	-5	i	-5	-0.37	1	·	·
CCOc1ccc2nc(N3CCC(C(=O)N4CCC5(CC4)OCCO5)CC3)sc2c1	·	·	·	·	·	-6	·	·
CCOC(=O)C1CCN(/C=C2/C(=O)NC(=O)N(c3ccc(OCC)cc3)C2=O)CC1	-3.3*	0	i	2	-0.13	-6	-7	-23
CC12CCC(O)CC1CCC1C2CCC2(C)C(OC(=O)c3ccccc3)CCC12 (stereo not given)	·	·	i	·	·	·	·	·
COc1ccc2c(c1)CC1(CN2C)C(=O)NC(=O)N(CCc2ccccc2)C1=O (stereo not given)	-1.7	-7	·	-15	0.89	8	·	·
COc1ccc2nc(NC(=O)CCc3nc(C4=CCN(C)CC4)no3)sc2c1	5.1*	1	i	-4	-0.23	5	-1.6	-41
CCOc1ccc(CC2C(=O)NC(=O)N(c3ccc(CC)cc3)C2=O)cc1 (stereo not given)	·	·	·	·	·	-4	·	·
CCCCCn1c(N)c(C(=O)NCCN2CCOCC2)c2nc3ccccc3nc21	0.44	17	·	-7	-0.022	10	·	·
SMILES	M1 agonist	Ecoli tolC	BAP1 block	Hsp90 inh	M1 antag	E coli WT exp	M1 agonist conf	M4 agonist ctr	others
CCC(=Nc1ccc2c(c1)CCC2)c1c(O)n(C2CCCCC2)c(=O)[nH]c1=O	0.15	-23	+	-5	0.093	-9	·	·	BAP1 inh conf=84
Cc1ccc(S(=O)(=O)Nc2cc(C(=O)N3CCC4(CC3)OCCO4)ccc2N2CCCCC2)cc1	2.8*	9	i	1	-0.42	-14	-9.9	-20
O=C(O)C1CN2CCC1CC2 (stereo not given)	13*	-12	i	0	-0.16	-12	233*	-34
CCN(CC)S(=O)(=O)c1ccc(Cl)c(C(=O)Oc2cccc3cccnc23)c1	·	·	i	·	·	·	·	·
O=C(c1cccs1)C1CN2CCC1CC2 (stereo not given)	8.4*	-14	i	-3	-5.5*	3	32	15
CC(=O)Oc1ccc(OC(C)=O)c2c1C1(Cl)C(Cl)=C(Cl)C2(Cl)C1(Cl)Cl	·	·	i	·	·	·	·	·
O=C(c1ccccc1)c1cc(Cl)ccc1N1C(=O)c2cccc([N+](=O)[O-])c2C1=O	·	·	i	·	·	·	·	·
CC1=C(C(=O)OC(C)C)C2(C(=O)Nc3ccccc32)C(C(=O)OCc2ccccc2)=C(N)O1 (stereo not given)	·	·	i	·	·	·	·	·
CCC(N)C(=O)c1ccc(F)cc1 (stereo not given)	·	·	i	·	·	·	·	·
CC(C)Cn1cc(C(=O)N2CCC3(CC2)OCCO3)c2c3ccccc3n(C)c2c1=O	3*	-1	i	1	-1.6	9	-2	-19
C[C@H]1OC[C@@H](C[N+](C)(C)C)O1	48*	2	i	-5	-9.7*	·	527*	220*
CCC(C)N1C(=O)NC(=O)C2(Cc3c(ccc4ccccc34)N(C)C2)C1=O (stereo not given)	13*	50	i	8	-2.1	3	?	?
O=P(Nc1ccccc1Cl)(Oc1ccccc1)Oc1ccccc1	·	·	i	·	·	·	·	·
COc1ccc(CNCCc2cccc(F)c2)c(OC)c1C	·	·	i	·	·	·	·	·
CCC(=NCc1ccc2c(c1)OCO2)c1c(O)n(C)c(=O)n(C)c1=O	2.9*	14	i	-3	-0.61	0	12	-35
CCOC(=O)C1=C(N)OC2=C(C(=O)CCC2)C12C(=O)N1c3c(ccc(C)c32)C(C)=CC1(C)C (stereo not given)	0.37	70*	i	-3	0.52	-5	·	·
CC(=NCc1ccc2c(c1)OCO2)c1c(O)n(C)c(=O)n(C)c1=O	-1.1	-16	i	-1	0.059	1	·	·

Compound activity (PubChem BioAssay)
